Here are results for 16 compounds from ChEMBL document CHEMBL4014266, “Anti-Neurodegenerative Biflavonoid Glycosides from Impatiens balsamina” (J Nat Prod, 2017).

Data set [1] in a line: Cytotoxicity against rat C6 cells assessed as cell viability at 20 uM after 24 hrs by MTT assay relative to control. The following applies: read-out: Activity. It counts as cell-based. In outline: (§1)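 C6 cells seeded at 1 × 10^5 cells/well; after 1 d switched to serum-free DMEM with 20 μM compound for 24 h. NGF in conditioned medium measured by ELISA as percent of untreated control (100%); viability by MTT as percent. 6-shogaol as positive control.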

The test system of data set [2] is C6. In words: Neuroprotective activity in rat C6 cells assessed as NGF secretion at 20 uM after 24 hrs by ELISA relative to control. It counts as functional. In outline: as §1
Data set [3] deals with BV-2. In words: Antiinflammatory activity in mouse BV2 cells assessed as inhibition of LPS-induced nitrite production after 24 hrs by Griess assay. It counts as functional, cell-based. The conditions noted are these: BV-2, 24 h. In outline:
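BV-2 microglia seeded at 4 × 10^4 cells/well, exposed to graded doses of compounds with LPS stimulation. Nitrite quantified against a sodium nitrite standard curve; IC50 taken as the concentration giving 50% inhibition of NO production. L-NMMA as positive control. Mean ± SD of three independent experiments.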

In data set [4] the test system is SK-MEL-2. In words: Cytotoxicity against human SK-MEL-2 cells after 48 hrs by SRB assay. It counts as functional, cell-based. The following applies: SK-MEL-2, 48 h. The essentials: (§2)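 Quantitative staining of cellular protein with sulforhodamine B across human tumour lines A549, SK-OV-3, SK-MEL-2 and Bt549; IC50 derived. Etoposide served as positive control.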
On the technique in general: In SRB staining, fixed cells bind dye roughly in proportion to their protein.

Data set [5] has as its system SK-OV-3. In words: Cytotoxicity against human SKOV3 cells after 48 hrs by SRB assay. The conditions noted are these: SK-OV-3, 48 h. It counts as functional, cell-based. In outline:
as §2

Data set [6] deals with BT-549. The data set is described as follows: Cytotoxicity against human BT549 cells after 48 hrs by SRB assay. It counts as functional, cell-based. The conditions noted are these: BT-549, 48 h. In outline:
as §2

Data set [7] deals with A549. In words: Cytotoxicity against human A549 cells after 48 hrs by SRB assay. It counts as functional, cell-based. The conditions noted are these: A549, 48 h. The essentials: as §2
Data set [8] in a line: Cytotoxicity against mouse BV2 cells assessed as cell viability at 20 uM after 24 hrs by MTT assay relative to control. It counts as cell-based, BV-2. The conditions noted are these: read-out: Activity. The essentials:
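BV-2 cells seeded at 4 × 10^4 cells/well, treated with 20 μM compound; viability read by MTT and expressed as percent. Mean ± SD of three independent experiments.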
For orientation: Formazan colour is commonly taken as a measure of viable cells.

`C[C@@H]1O[C@@H](OC[C@H]2O[C@@H](Oc3c(-c4ccc(O)cc4)oc4c([C@]56O[C@@]5(c5ccc(O)cc5)Oc5cc(O)cc(O)c5C6=O)c(O)cc(O)c4c3=O)[C@H](O)[C@@H](O)[C@@H]2O)[C@H](O)[C@H](O)[C@H]1O`: the viability at 24 h, 20 µM is 109% in data set [1] and 100% in data set [8]. The Activity in data set [2] amounted to 74.27%. For the same compound, the IC50 (usually the concentration that inhibits the measured activity by half) in data set [3] is 31 µM; in data set [4] it was greater than 10 µM; in data set [5], greater than 10 µM; in data set [6], greater than 10 µM; in data set [7], greater than 10 µM.
As for `C[C@@H]1O[C@@H](OC[C@H]2O[C@@H](Oc3c(-c4ccc(O)cc4)oc4c([C@@]56O[C@]5(c5ccc(O)cc5)Oc5cc(O)cc(O)c5C6=O)c(O)cc(O)c4c3=O)[C@H](O)[C@@H](O)[C@@H]2O)[C@H](O)[C@H](O)[C@H]1O`, the viability at 24 h, 20 µM in data set [1] came to 102%; in data set [8] it was 99.9%. Further, the Activity in data set [2] is recorded as 88.36%. The IC50 in data set [3] was 39.2 µM; in data set [4] it was greater than 10 µM; in data set [5], greater than 10 µM; in data set [6], greater than 10 µM; in data set [7], greater than 10 µM.
Turning to `O=c1c(O[C@@H]2O[C@H](CO)[C@@H](O)[C@@H](O)[C@H]2O)c(-c2ccc(O)cc2)oc2cc(O)cc(O)c12`, the viability at 24 h, 20 µM was 105% in data set [1] and 97.5% in data set [8]. The Activity in data set [2] was 83.79%. In addition, the IC50 was 80.4 µM in data set [3]; greater than 10 µM in data set [4]; greater than 10 µM in data set [5]; greater than 10 µM in data set [6]; greater than 10 µM in data set [7].
As for `O=C1c2c(O)cc(O)cc2O[C@]2(c3ccc(O)cc3)O[C@]12c1c(O)cc(O)c2c(=O)c(O[C@@H]3O[C@H](CO)[C@@H](O)[C@H](O)[C@H]3O)c(-c3ccc(O)cc3)oc12`, the viability at 24 h, 20 µM in data set [1] was 107%; in data set [8] it was 104%. In addition, in data set [2], the Activity was found to be 90.12%. The IC50 in data set [3] was 56.9 µM; in data set [4], greater than 10 µM; in data set [5] it was greater than 10 µM; in data set [6] it was greater than 10 µM; in data set [7], greater than 10 µM.
For the compound `O=C1c2c(O)cc(O)cc2O[C@@]2(c3ccc(O)cc3)O[C@@]12c1c(O)cc(O)c2c(=O)c(O[C@@H]3O[C@H](CO)[C@@H](O)[C@H](O)[C@H]3O)c(-c3ccc(O)cc3)oc12`, the viability at 24 h, 20 µM was 113% in data set [1] and 110% in data set [8]. In addition, the Activity in data set [2] was found to be 121.42%. Moreover, the IC50 in data set [3] was 33.3 µM; in data set [4] it was greater than 10 µM; in data set [5], greater than 10 µM; in data set [6], greater than 10 µM; in data set [7] it was greater than 10 µM.
With `C[C@@H]1O[C@@H](O[C@H]2[C@H](Oc3c(-c4ccc(O)cc4)oc4cc(O)cc(O)c4c3=O)O[C@H](CO)[C@@H](O)[C@@H]2O)[C@H](O)[C@H](O)[C@H]1O`, the values for the viability at 24 h, 20 µM in data set [1] and in data set [8] were 102% and 103%, respectively. The Activity in data set [2] was 123.31%. For the same compound, the IC50 is 31.7 µM in data set [3]; greater than 10 µM in data set [4]; greater than 10 µM in data set [5]; greater than 10 µM in data set [6]; greater than 10 µM in data set [7].
Turning to `O=C1c2c(O)cc(O)cc2O[C@H](c2cc(O)c(O)c(O)c2)[C@H]1O` [AMPELOPSIN], the viability at 24 h, 20 µM came out at 110% in data set [1] and 97% in data set [8]. Also, in data set [2], the Activity is reported as 172.04%. For the same compound, the IC50 in data set [3] was 32.7 µM; in data set [4], greater than 10 µM; in data set [5], greater than 10 µM; in data set [6], greater than 10 µM; in data set [7], greater than 10 µM.
As for `O=c1c(O[C@@H]2O[C@H](CO)[C@@H](O)[C@H](O)[C@H]2O)c(-c2ccc(O)cc2)oc2cc(O)cc(O)c12` [ASTRAGALIN], the results for the viability at 24 h, 20 µM in data set [1] and in data set [8] were 115% and 97.5%, respectively. The Activity in data set [2] was found to be 114.67%. Besides, the IC50 is 23.5 µM in data set [3]; greater than 10 µM in data set [4]; greater than 10 µM in data set [5]; greater than 10 µM in data set [6]; greater than 10 µM in data set [7].
As to `COc1cc([C@@H]2c3cc4c(cc3[C@@H](O[C@@H]3O[C@@H]5CO[C@@H](C)O[C@H]5[C@H](O)[C@H]3O)[C@H]3COC(=O)[C@H]23)OCO4)cc(OC)c1O` [ETOPOSIDE], the IC50 in data set [4] worked out at 1.1 µM; in data set [5] it was 1.95 µM; in data set [6], 1.24 µM; in data set [7] it was 0.92 µM.
In the case of `O=c1c(O[C@@H]2O[C@H](CO)[C@@H](O)[C@H](O)[C@H]2O)c(-c2ccc(O)c(O)c2)oc2cc(O)cc(O)c12` [ISOQUERCETIN], the results for the viability at 24 h, 20 µM in data set [1] and in data set [8] were 107% and 95.6%, respectively. The Activity in data set [2] was 98.67%. Also, the IC50 in data set [3] is 55.6 µM; in data set [4], greater than 10 µM; in data set [5], greater than 10 µM; in data set [6], greater than 10 µM; in data set [7], greater than 10 µM.
Take `O=c1c(O)c(-c2ccc(O)cc2)oc2cc(O)cc(O)c12` [KAEMPFEROL]: the viability at 24 h, 20 µM was determined as 97.2% in data set [1] and 119% in data set [8]. In addition, the Activity in data set [2] came out at 115.98%. Further, the half-inhibitory concentration (IC50) in data set [3] is 8.86 µM; in data set [4], greater than 10 µM; in data set [5] it was greater than 10 µM; in data set [6], greater than 10 µM; in data set [7], greater than 10 µM.
In the case of `C[C@@H]1O[C@@H](OC[C@H]2O[C@@H](Oc3c(-c4ccc(O)cc4)oc4cc(O)cc(O)c4c3=O)[C@H](O)[C@@H](O)[C@@H]2O)[C@H](O)[C@H](O)[C@H]1O` [NICOTIFLOROSIDE], the viability at 24 h, 20 µM came out at 99.6% in data set [1] and 97.9% in data set [8]. The Activity in data set [2] stood at 97.59%. The IC50 was 44.4 µM in data set [3]; greater than 10 µM in data set [4]; greater than 10 µM in data set [5]; greater than 10 µM in data set [6]; greater than 10 µM in data set [7].
On to `O=c1c(O)c(-c2ccc(O)c(O)c2)oc2cc(O)cc(O)c12` [QUERCETIN], for which the viability at 24 h, 20 µM in data set [1] came out at 103%; in data set [8], 101%. Besides, the Activity in data set [2] turned out to be 118.77%. Moreover, the concentration for half-maximal inhibition (IC50) in data set [3] is 19.1 µM; in data set [4], greater than 10 µM; in data set [5], greater than 10 µM; in data set [6] it was greater than 10 µM; in data set [7], greater than 10 µM.
`C[C@@H]1O[C@@H](OC[C@H]2O[C@@H](Oc3c(-c4ccc(O)c(O)c4)oc4cc(O)cc(O)c4c3=O)[C@H](O)[C@@H](O)[C@@H]2O)[C@H](O)[C@H](O)[C@H]1O` [RUTIN]: the viability at 24 h, 20 µM in data set [1] is 113%; in data set [8], 99.2%. The Activity in data set [2] was found to be 108.27%. Also, the IC50 in data set [3] was 24.3 µM; in data set [4] it was greater than 10 µM; in data set [5] it was greater than 10 µM; in data set [6], greater than 10 µM; in data set [7], greater than 10 µM.
As for `CCCCC/C=C/C(=O)CCc1ccc(O)c(OC)c1` [SHOGAOL], the viability at 24 h, 20 µM in data set [1] amounted to 104%. In addition, in data set [2], the Activity was 143.74%.
Regarding `CNC(=N)NCCC[C@H](N)C(=O)O` [TILARGININE], in data set [3], the IC50 amounted to 21.2 µM. For the same compound, the viability at 24 h, 20 µM in data set [8] was 120%.
